The species entered for one data set is Rattus norvegicus. The experiment in a line: Inhibition of cyclooxygenase in Wistar rat peritoneal leukocytes at 50 ug/mL. It is filed as cell-based. In outline:
(§1)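 Peritoneal leukocytes (~85% PMNs) came from male Wistar rats (200-300 g) 16-20 h after ip 6% oyster glycogen and were used at 2.5 × 10^6 cells/mL in complete HBSS. The COX readout was supernatant TXB2 by radioimmunoassay (3H-TXB2 tracer, rabbit antiserum, 4 °C, 18 h).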

Data set [1] addresses T1, Polyunsaturated fatty acid 5-lipoxygenase (Rattus norvegicus) (UniProt P12527).
T1 sequence (whole entry): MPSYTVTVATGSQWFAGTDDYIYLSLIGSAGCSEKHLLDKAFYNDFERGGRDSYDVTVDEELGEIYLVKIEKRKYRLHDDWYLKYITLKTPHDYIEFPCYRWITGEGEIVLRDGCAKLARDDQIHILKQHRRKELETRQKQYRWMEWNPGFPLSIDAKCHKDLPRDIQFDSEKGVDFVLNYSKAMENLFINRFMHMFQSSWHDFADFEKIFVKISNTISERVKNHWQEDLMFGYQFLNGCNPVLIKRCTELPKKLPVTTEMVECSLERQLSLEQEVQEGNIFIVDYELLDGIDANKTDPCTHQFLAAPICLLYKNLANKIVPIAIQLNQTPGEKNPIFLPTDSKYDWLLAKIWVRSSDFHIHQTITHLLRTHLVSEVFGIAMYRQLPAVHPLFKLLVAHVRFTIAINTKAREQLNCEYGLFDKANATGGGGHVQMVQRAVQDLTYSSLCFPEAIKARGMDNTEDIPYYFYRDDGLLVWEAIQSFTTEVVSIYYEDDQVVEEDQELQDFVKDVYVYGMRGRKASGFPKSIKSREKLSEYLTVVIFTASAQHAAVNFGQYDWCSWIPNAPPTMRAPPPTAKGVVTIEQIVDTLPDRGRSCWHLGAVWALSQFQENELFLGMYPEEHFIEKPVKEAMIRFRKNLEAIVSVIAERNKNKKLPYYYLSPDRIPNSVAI
The experiment in a line: Inhibition of 5-lipoxygenase in Wistar rat peritoneal leukocytes at 50 ug/mL. It is filed as cell-based. The procedure, abridged: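 Leukocytes (~85% PMNs) were elicited in male Wistar rats (200-300 g) with ip 6% oyster glycogen and harvested 16-20 h later. Cells at 2.5 × 10^6/mL in complete HBSS were tested in triplicate, preincubated with the sample (in DMSO, or CHCl3 evaporated) for 10 min at 37 °C, then given A23187 for 10 min. Supernatant LTB4 was measured by RIA (3H-LTB4 tracer, rabbit antiserum, 18 h, 4 °C).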

The target of data set [2] is T2, Polyunsaturated fatty acid 5-lipoxygenase (Rattus norvegicus, UniProt P12527).
T2 sequence (P12527 whole entry): T1 sequence (whole entry)
The experiment in a line: Inhibition of 5-lipoxygenase in Wistar rat peritoneal leukocytes. It is filed as cell-based. In outline:
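Male Wistar rat peritoneal leukocytes (~85% PMNs) elicited by ip 6% oyster glycogen, harvested 16-20 h later, and resuspended at 2.5 × 10^6 cells/mL in HBSS with 1.26 mM Ca2+ and 0.9 mM Mg2+. Triplicates were preincubated 10 min at 37 °C with the test agent, then stimulated 10 min with calcium ionophore A23187. Supernatant LTB4 was measured by radioimmunoassay using a 3H-LTB4 tracer and rabbit antiserum (4 °C, 18 h).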

Data set [3] in a line: Inhibition of cyclooxygenase in Wistar rat peritoneal leukocytes. It is filed as cell-based. In outline:
as §1

Data set [4] can be described thus: Cell viability of Wistar rat peritoneal leukocytes by trypan blue exclusion method. It is filed as cell-based, Leukocyte. The note with it: read-out: Activity.

Results on 18 compounds are retold here after ChEMBL document CHEMBL1144107, “Novel and known constituents from Buddleja species and their activity against leukocyte eicosanoid generation” (J Nat Prod, 1999).

A value given as a limit tells only on which side of the number the result lay.

The term inhibition denotes the share of the control response that was lost under treatment. High values mean a response far below the control, low ones a response near the control. With `C=C1CCC[C@H](C)C(=O)[C@H](OC(C)=O)[C@@H]2[C@@H]1CC2(C)C`, the inhibition (in the data set listed under Rattus norvegicus; in data set [1]) was 0% each time.

For orientation: IC50 means the concentration that gives 50% inhibition. Read a low IC50 as greater potency in that assay. Regarding `C=C1CC/C=C(\C)C(=O)C[C@@H]2[C@@H]1CC2(C)C` [BUDDLEDIN C], the inhibition in the data set filed under Rattus norvegicus was found to be 9.5%; in data set [1] it was 16.4%. Moreover, the IC50 in data set [2] and in data set [3] was above 200 µM throughout.

Regarding `COc1ccc2c(c1)c(CC(=O)O)c(C)n2C(=O)c1ccc(Cl)cc1`, the inhibition was 100% in the data set filed under Rattus norvegicus and 0% in data set [1].

In the case of `CCn1c(=O)ccc2cc(COc3cc(F)cc(C4(OC)CCOCC4)c3)ccc21`, the inhibition turned out to be 47.8% in the data set filed under Rattus norvegicus and 100% in data set [1].

For the compound `C=C1CC/C=C(\C)C(=O)[C@H](OC(C)=O)[C@@H]2[C@@H]1CC2(C)C` [BUDDLEDIN A], the inhibition came to 89.3% in the data set filed under Rattus norvegicus and 98% in data set [1]. The figures for the IC50 in data set [2] and in data set [3] were 50.4 µM and 13.7 µM, respectively.

With `COC(CO[C@@H]1O[C@H](CO)[C@@H](OC(=O)/C=C/c2ccc(O)c(O)c2)[C@H](O[C@@H]2O[C@@H](C)[C@H](O)[C@@H](O)[C@H]2O)[C@H]1O)c1ccc(O)c(O)c1` (some centres undefined), the inhibition (in the data set listed under Rattus norvegicus; in data set [1]) was 0% in each case.

For the compound `O=C(/C=C/c1ccc(O)c(O)c1)O[C@H]1[C@H](O)[C@@H](O)[C@H](OCCc2ccc(O)c(O)c2)O[C@@H]1CO`, the inhibition (in the data set listed under Rattus norvegicus; in data set [1]) was 0% each time.

Turning to `COc1ccc(-c2cc(=O)c3c(O)cc(O)cc3o2)cc1` [ACACETIN], the inhibition in the data set listed under Rattus norvegicus came out at 69.5%; in data set [1], 77.6%. For the same compound, the IC50 is 123 µM in data set [2] and 77.5 µM in data set [3].

Regarding `C[C@H]1O[C@H](O[C@@H]2[C@@H](O)[C@H](OCCc3ccc(O)c(O)c3)O[C@H](CO[C@H]3OCC(O)(CO)[C@@H]3O)[C@H]2OC(=O)/C=C/c2ccc(O)c(O)c2)[C@@H](O)[C@@H](O)[C@@H]1O` (some centres undefined), the inhibition (in the data set listed under Rattus norvegicus; in data set [1]) was 0% in each case.

Consider `O=C(O)c1ccc(OCCn2ccnc2)cc1`, for which the figures for the inhibition (in the data set filed under Rattus norvegicus; in data set [1]) were 89.6% and 0%, respectively.

As to `C[C@@H]1O[C@@H](O[C@@H]2[C@@H](O)[C@H](OCCc3ccc(O)c(O)c3)O[C@H](CO[C@@H]3OC[C@H](O)[C@H](O)[C@H]3O)[C@H]2OC(=O)/C=C/c2ccc(O)c(O)c2)[C@H](O)[C@H](O)[C@H]1O`, the inhibition (in the data set filed under Rattus norvegicus; in data set [1]) was 0% in each case.

In the case of `C[C@@H]1O[C@@H](O[C@@H]2[C@@H](O)[C@H](OCCc3ccc(O)c(O)c3)O[C@H](CO)[C@H]2OC(=O)/C=C/c2ccc(O)c(O)c2)[C@H](O)[C@H](O)[C@H]1O`, the inhibition (in the data set filed under Rattus norvegicus; in data set [1]) was 0% throughout.

With `CC(/C=C/C=C(\C)C(=O)O)=C\C=C\C=C(C)\C=C\C=C(/C)C(=O)O[C@H]1O[C@H](CO[C@@H]2O[C@H](CO)[C@@H](O)[C@H](O)[C@H]2O)[C@@H](O)[C@H](O)[C@H]1O` [CROCETIN MONOGENTIBIOSYL ESTER], the inhibition was 85.1% in the data set listed under Rattus norvegicus and 0% in data set [1]. In data set [3], this compound came in with an IC50 of 28.2 µM.

For `C=C1CC/C=C(\C)C(=O)[C@H](O)[C@@H]2[C@@H]1CC2(C)C` [BUDDLEDIN B], the inhibition was 47.9% in the data set listed under Rattus norvegicus and 49.3% in data set [1]. Also, the IC50 in data set [2] and in data set [3] was above 200 µM in each case.

Turning to `C/C1=C\CC(C)(C)/C=C/C(=O)/C(C)=C/CC1`, the inhibition (in the data set filed under Rattus norvegicus; in data set [1]) was 0% throughout.

As to `C[C@H]1O[C@H](O[C@@H]2[C@@H](O)[C@H](OCCc3ccc(O)c(O)c3)O[C@H](CO[C@H]3O[C@@H](CO)[C@H](O)[C@@H](O)[C@@H]3O)[C@H]2OC(=O)/C=C/c2ccc(O)c(O)c2)[C@@H](O)[C@@H](O)[C@@H]1O`, the inhibition (in the data set filed under Rattus norvegicus; in data set [1]) was 0% each time.

As to `Cc1cc(-c2ccc(/N=N/c3c(S(=O)(=O)O)cc4cc(S(=O)(=O)O)cc(N)c4c3O)c(C)c2)ccc1/N=N/c1c(S(=O)(=O)O)cc2cc(S(=O)(=O)O)cc(N)c2c1O` [TRYPAN BLUE], the viability in data set [4] is 95%.

Take `CCC(OC)(c1cccc(OCc2ccc3ccccc3c2)c1)c1nccs1` (centres undefined): the inhibition in the data set listed under Rattus norvegicus stood at 0%; in data set [1], 100%.
